Laboratory results taken from ChEMBL document CHEMBL3414450, “Synthetic phenylethanoid glycoside derivatives as potent neuroprotective agents” (Eur J Med Chem, 2015).
Activity calls are given as the source filed them. The calls are words filed in the database; no cut-off is given here.

Assays:
PC-12 [1] = assay: Neuroprotective activity in rat PC12 cells assessed as decrease in H2O2-induced cell death at 100 uM incubated for 6 hrs prior to H2O2 challenge measured after 1 hr by MTT assay; format: functional, cell-based
Outline: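 PC12 cells seeded at 1×10^5/well for 24 h. Pretreated 6 h with compound (100 μM; DMSO stock diluted in PBS), then challenged with 300 μM H2O2 for 1 h at 37 °C. MTT at 5 mg/mL for 4 h, DMSO solubilisation, A570. Survival is given as % of the PBS-treated control, mean ± SD, n = 3. Vitamin C was the positive control.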

PC-12 [2] = assay: Neuroprotective activity in rat PC12 cells assessed as decrease in 6-OHDA-induced cell death at 6.25 to 100 uM incubated for 6 hrs prior to 6-OHDA challenge measured after 24 hrs by MTT assay; format: functional, cell-based
Outline: (§1)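 PC12 cells seeded at 1×10^5/well for 24 h, pretreated 6 h with compound (6.25–100 μM; DMSO stock diluted in PBS), then exposed to 100 μM 6-OHDA for 24 h at 37 °C. Viability read by MTT (5 mg/mL, 4 h), DMSO, absorbance 570 nm. Expressed as % of the PBS-treated control, mean ± SD, n = 3.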

PC-12 [3] = assay: Neuroprotective activity in rat PC12 cells assessed as decrease in 6-OHDA-induced early and late apoptosis at 6.25 to 50 uM incubated for 6 hrs prior to 6-OHDA challenge measured after 24 hrs by annexin V/propidium iodide staining-based fluorescence microscopic analysis; format: functional, cell-based
Outline: (§2)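 PC12 cells on coverslips (1×10^5/well) pretreated 6 h with compound, then given 100 μM 6-OHDA for 24 h at 37 °C. After two PBS washes, stained with Annexin V-FITC/PI, each diluted 1:100 in binding buffer and mixed 1:1. Imaged by fluorescence microscopy (ex 488; em 515–545 and 575–635 nm). Apoptotic and necrotic cells counted in five fields, three separate groups. Edaravone was the positive control.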

PC-12 [4] = assay: Neuroprotective activity in rat PC12 cells assessed as decrease in 6-OHDA-induced cell death incubated for 6 hrs prior to 6-OHDA challenge measured after 24 hrs by MTT assay; format: functional, cell-based; outline: as §1
PC-12 [5] = assay: Neuroprotective activity in rat PC12 cells assessed as decrease in 6-OHDA-induced intracellular ROS level incubated for 6 hrs prior to 6-OHDA challenge measured after 24 hrs by DCFH-DA dye-based spectrofluor analysis; format: functional, cell-based
Outline: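 PC12 cells (1×10^5/well) pretreated 6 h with compound at several concentrations one day after seeding, then given 100 μM 6-OHDA for 24 h at 37 °C. Loaded with DCFH-DA (1:1000 in DMEM) for 30 min at 37 °C, 5% CO2, then washed three times with PBS. DCF fluorescence read at 488/525 nm in five fields per well. Untreated cells are set to 100%, mean ± SD, n = 3. Edaravone was the positive control.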

[6] = Cytotoxicity against rat PC12 cells assessed as cell viability at 100 uM incubated for 6 hrs prior to PBS treatment measured after 1 hr by MTT assay; format: cell-based; conditions: pc-12, 1 h
PC-12 [7] = assay: Neuroprotective activity in rat PC12 cells assessed as decrease in 6-OHDA-induced early and late apoptosis at 1.56 to 6.25 uM incubated for 6 hrs prior to 6-OHDA challenge measured after 24 hrs by annexin V/propidium iodide staining-based fluorescence microscopic analysis; format: functional, cell-based; outline: as §2
PC-12 [8] = assay: Neuroprotective activity in rat PC12 cells assessed as decrease in 6-OHDA-induced apoptosis at 200 uM incubated for 6 hrs prior to 6-OHDA challenge measured after 24 hrs by annexin V/propidium iodide staining-based fluorescence microscopic analysis; format: functional, cell-based; outline: as §2
PC-12 [9] = assay: Neuroprotective activity in rat PC12 cells assessed as decrease in 6-OHDA-induced early and late apoptosis at 6.25 to 25 uM incubated for 6 hrs prior to 6-OHDA challenge measured after 24 hrs by annexin V/propidium iodide staining-based fluorescence microscopic analysis; format: functional, cell-based; outline: as §2

| SMILES | Activity (PC-12 [1]) | Activity (PC-12 [2]) | Activity (PC-12 [4]) | Activity (PC-12 [5]) | Activity [6] | further results |
| --- | --- | --- | --- | --- | --- | --- |
| OC[C@H]1O[C@@H](OCCc2ccc(O)c(O)c2)[C@H](O)[C@@H](O)[C@@H]1O | Active | Active | – | – | – | – |
| O=C(Cc1ccc(O)c(O)c1)O[C@H]1[C@H](O)[C@@H](O)[C@H](OCCc2ccc(O)c(O)c2)O[C@@H]1CO | Active | – | Dose-dependent effect | Dose-dependent effect | Non-toxic | Activity (PC-12 [3]): Active |
| COc1ccc(/C=C/C(=O)O[C@H]2[C@H](O)[C@@H](O)[C@H](OCCc3ccc(O)c(O)c3)O[C@@H]2CO)cc1OC | inactive | – | – | – | – | – |
| O=C(/C=C/c1ccc(O)c(O)c1)OCCc1ccc(O)c(O)c1 | Active | – | Dose-dependent effect | Dose-dependent effect | Non-toxic | Activity (PC-12 [7]): Active |
| O=C(/C=C/c1ccc(F)c(F)c1)O[C@H]1[C@H](O)[C@@H](O)[C@H](OCCc2ccc(O)c(O)c2)O[C@@H]1CO | Active | Active | – | – | – | – |
| O=C(/C=C/c1ccc(O)c(O)c1)O[C@H]1[C@H](O)[C@@H](O)[C@H](OCCc2ccc(O)c(O)c2)O[C@@H]1CO | Active | Active | – | – | – | – |
| O=C(/C=C/c1ccc(Cl)cc1)O[C@H]1[C@H](O)[C@@H](O)[C@H](OCCc2ccc(O)c(O)c2)O[C@@H]1CO | Active | Active | – | – | – | – |
| CC1=NN(c2ccccc2)C(=O)C1 | – | – | – | – | – | Activity (PC-12 [8]): inactive |
| COC(=O)[C@]1(OC)C[C@H](O)[C@@H](NC(=O)/C=C/c2ccc(O)c(O)c2)[C@H]([C@H](O)[C@H](O)CO)O1 | Active | – | Dose-dependent effect | Dose-dependent effect | Non-toxic | Activity (PC-12 [9]): Active |
